ChEMBL document CHEMBL4138193, “Novel indole and triazole based hybrid molecules exhibit potent anti-adipogenic and antidyslipidemic activity by activating Wnt3a/β-catenin pathway” (Eur J Med Chem, 2018)
Calls of active or inactive are those of the source. The rule behind the calls is not given here.

Legend:
3T3-L1 [1] = assay: Anti-adipogenic activity in mouse differentiated 3T3L1 cells assessed as inhibition of adipogenesis at 20 uM after 20 mins by Oil Red O staining based assay; type: functional
Method in brief: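 3T3-L1 preadipocytes given 20 µM compound with differentiation media. Oil red O stain (20 min) extracted, absorbance at 492 nm measured against MDI+ control, n=3, mean ± SD, Student t test.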

3T3-L1 [2] = assay: Anti-adipogenic activity in mouse 3T3L1 cells assessed as inhibition of adipogenesis after 20 mins by Oil Red O staining based assay; type: functional, cell-based; details: 3T3-L1, 20 min
Method in brief: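 3T3-L1 preadipocytes differentiated with compound at 0.1, 1, 3, 10, 30, 100 and 300 µM. Oil red O absorbance read at 492 nm, concentrations log-transformed and fitted by non-linear regression to give IC50. Two to three independent experiments, mean ± SEM.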

Syrian golden hamster [3] = assay: Induction of reverse cholestrol transport in high fat diet-induced dyslipidemia Syrian Golden hamster model assessed as increase in ABCA1 mRNA expression in eWAT at 100 mg/kg, po administered for 1 week by qRT-PCR analysis; type: functional, organism-based; details: Mesocricetus auratus
Syrian golden hamster [4] = assay: Induction of reverse cholestrol transport in high fat diet-induced dyslipidemia Syrian Golden hamster model assessed as decrease in NPCL1 mRNA expression in liver at 100 mg/kg, po administered for 1 week by qRT-PCR analysis; type: functional, organism-based; details: Mesocricetus auratus
Syrian golden hamster [5] = assay: Induction of reverse cholestrol transport in high fat diet-induced dyslipidemia Syrian Golden hamster model assessed as increase in ABCG8 mRNA expression in eWAT at 100 mg/kg, po administered for 1 week by qRT-PCR analysis; type: functional, organism-based; details: Mesocricetus auratus
Syrian golden hamster [6] = assay: Induction of reverse cholestrol transport in high fat diet-induced dyslipidemia Syrian Golden hamster model assessed as increase in LCAT mRNA expression in liver at 100 mg/kg, po administered for 1 week by qRT-PCR analysis; type: functional, organism-based; details: Mesocricetus auratus
Syrian golden hamster [7] = assay: Induction of reverse cholestrol transport in high fat diet-induced dyslipidemia Syrian Golden hamster model assessed as decrease in CYP7A1 mRNA expression in liver at 100 mg/kg, po administered for 1 week by qRT-PCR analysis; type: functional, organism-based; details: Mesocricetus auratus
Syrian golden hamster [8] = assay: Induction of reverse cholestrol transport in high fat diet-induced dyslipidemia Syrian Golden hamster model assessed as increase in SCARB1 mRNA expression in liver at 100 mg/kg, po administered for 1 week by qRT-PCR analysis; type: functional, organism-based; details: Mesocricetus auratus
Syrian golden hamster [9] = assay: Induction of reverse cholestrol transport in high fat diet-induced dyslipidemia Syrian Golden hamster model assessed as increase in ABCG5 mRNA expression in eWAT at 100 mg/kg, po administered for 1 week by qRT-PCR analysis; type: functional, organism-based; details: Mesocricetus auratus
Syrian golden hamster [10] = assay: Induction of reverse cholestrol transport in high fat diet-induced dyslipidemia Syrian Golden hamster model assessed as decrease in CETP mRNA expression in liver at 100 mg/kg, po administered for 1 week by qRT-PCR analysis; type: functional, organism-based; details: Mesocricetus auratus

Molecule `COc1ccc(Cn2cc(CN(Cc3cn(S(=O)(=O)c4ccc(C)cc4)c4ccccc34)S(=O)(=O)c3ccc(C)cc3)nn2)cc1` has an inhibition at 20 µM (3T3-L1 [1]) of 1%.
With `CC(=O)N(Cc1cccc(F)c1F)Cc1cn(S(=O)(=O)c2ccc(C)cc2)c2ccccc12` the IC50 (3T3-L1 [2]) was 17.5 µM and the inhibition at 20 µM (3T3-L1 [1]) was 57.5%.
`COc1ccc(Cn2cc(CN(Cc3cn(S(=O)(=O)c4ccc(C)cc4)c4ccccc34)S(=O)(=O)c3ccc(C)cc3)nn2)c(OC)c1OC` showed an inhibition at 20 µM (3T3-L1 [1]) of -18%.
In the case of `CC(C)OC(=O)C(C)(C)Oc1ccc(C(=O)c2ccc(Cl)cc2)cc1`, the Activity (Syrian golden hamster [3]) is reported as “Active”, the Activity (Syrian golden hamster [4]) is reported as “Active” and the Activity (Syrian golden hamster [5]) is reported as “Active”. For the same molecule, the Activity (Syrian golden hamster [6]) was “Active”, the Activity (Syrian golden hamster [7]) was “Active” and the Activity (Syrian golden hamster [8]) was “Active”. For the same molecule, the Activity (Syrian golden hamster [9]) was “Active” and the Activity (Syrian golden hamster [10]) was “Active”.
In the case of `Cc1ccc(S(=O)(=O)N(Cc2cccc(F)c2F)Cc2cn(S(=O)(=O)c3ccc(F)cc3)c3ccccc23)cc1`, the inhibition at 20 µM (3T3-L1 [1]) is reported as -35%.
Work on `Cc1ccc(S(=O)(=O)n2cc(CN(Cc3ccccc3)Cc3cccc(F)c3F)c3ccccc32)cc1` yielded an inhibition at 20 µM (3T3-L1 [1]) of -13.1%.
Work on `Cc1ccc(S(=O)(=O)N(Cc2cn(Cc3ccc(F)cc3F)nn2)Cc2cn(S(=O)(=O)c3ccc(C)cc3)c3ccccc23)cc1` yielded an inhibition at 20 µM (3T3-L1 [1]) of 12.3%.
In the case of `Cc1ccc(S(=O)(=O)n2cc(CN(Cc3cn(Cc4cccc(F)c4F)nn3)C(=O)C(F)(F)F)c3ccccc32)cc1`, the IC50 (3T3-L1 [2]) is reported as 19.1 µM and the inhibition at 20 µM (3T3-L1 [1]) is reported as 31.9%.
Molecule `COc1cc(Cn2cc(CN(Cc3c(-c4ccccc4)c4ccccc4n3S(=O)(=O)c3ccc(C)cc3)S(=O)(=O)c3ccc(C)cc3)nn2)cc(OC)c1OC` has an inhibition at 20 µM (3T3-L1 [1]) of -10.9%.
For `Cc1ccc(S(=O)(=O)n2cc(CN(Cc3cn(Cc4ccc(F)cc4)nn3)S(=O)(=O)c3ccccc3)c3ccccc32)cc1`, the inhibition at 20 µM (3T3-L1 [1]) was -21%.
Molecule `CC(=O)N(Cc1cn(Cc2cccc(F)c2F)nn1)Cc1cn(S(=O)(=O)c2ccc(C)cc2)c2ccccc12` has an IC50 (3T3-L1 [2]) of 9.1 µM and an inhibition at 20 µM (3T3-L1 [1]) of 39.5%.
Work on `Cc1ccc(S(=O)(=O)N(Cc2cn(Cc3ccc(F)cc3)nn2)Cc2c(-c3ccccc3)c3ccccc3n2S(=O)(=O)c2ccc(C)cc2)cc1` yielded an inhibition at 20 µM (3T3-L1 [1]) of -7.6%.
For `O=C(N(Cc1cccc(F)c1F)Cc1cn(S(=O)(=O)c2ccc(F)cc2)c2ccccc12)C(F)(F)F`, the inhibition at 20 µM (3T3-L1 [1]) was -52.3%.
With `Cc1ccc(S(=O)(=O)N(Cc2cn(Cc3ccccc3)nn2)Cc2cn(S(=O)(=O)c3ccc(C)cc3)c3ccccc23)cc1` the inhibition at 20 µM (3T3-L1 [1]) was 3.4%.
For `Cc1ccc(S(=O)(=O)N(Cc2cccc(F)c2F)Cc2cn(S(=O)(=O)c3ccc(C)cc3)c3ccccc23)cc1`, the inhibition at 20 µM (3T3-L1 [1]) was -13.9%.
For `O=S(=O)(c1ccc(F)cc1)N(Cc1ccccc1)Cc1cccc(F)c1F`, the inhibition at 20 µM (3T3-L1 [1]) was -81.9%.
In the case of `CC(=O)N(Cc1cccc(F)c1F)Cc1cn(S(=O)(=O)c2ccc(F)cc2)c2ccccc12`, the IC50 (3T3-L1 [2]) is reported as 10.6 µM and the inhibition at 20 µM (3T3-L1 [1]) is reported as 25.8%.
In the case of `Cc1ccc(S(=O)(=O)N(Cc2ccc(F)cc2)Cc2cccc(F)c2F)cc1`, the inhibition at 20 µM (3T3-L1 [1]) is reported as -97.7%.
`O=S(=O)(c1ccc(F)cc1)N(Cc1cccc(F)c1F)Cc1cn(S(=O)(=O)c2ccc(F)cc2)c2ccccc12` showed an inhibition at 20 µM (3T3-L1 [1]) of -20%.
In the case of `COc1ccc(Cn2cc(CN(Cc3cn(S(=O)(=O)c4ccc(C)cc4)c4ccccc34)S(=O)(=O)c3ccc(C)cc3)nn2)c(OC)c1`, the inhibition at 20 µM (3T3-L1 [1]) is reported as 7.6%.
Molecule `Cc1ccc(S(=O)(=O)n2cc(CN(Cc3cccc(F)c3F)S(C)(=O)=O)c3ccccc32)cc1` has an inhibition at 20 µM (3T3-L1 [1]) of -3.3%.
Molecule `Fc1ccc(CNCc2cccc(F)c2F)cc1` has an inhibition at 20 µM (3T3-L1 [1]) of -53.4%.
In the case of `Cc1ccc(S(=O)(=O)n2cc(CNCc3cccc(F)c3F)c3ccccc32)cc1`, the IC50 (3T3-L1 [2]) is reported as 30 µM and the inhibition at 20 µM (3T3-L1 [1]) is reported as 46%.
In the case of `Cc1ccc(S(=O)(=O)n2cc(CN(Cc3cccc(F)c3F)C(=O)C(F)(F)F)c3ccccc32)cc1`, the inhibition at 20 µM (3T3-L1 [1]) is reported as -5.5%.
Work on `Cc1ccc(S(=O)(=O)N(Cc2ccccc2)Cc2cccc(F)c2F)cc1` yielded an inhibition at 20 µM (3T3-L1 [1]) of -35.7%.
Molecule `Cc1ccc(S(=O)(=O)N(Cc2cn(Cc3ccc(F)cc3F)nn2)Cc2c(C)c3ccccc3n2S(=O)(=O)c2ccc(C)cc2)cc1` has an inhibition at 20 µM (3T3-L1 [1]) of -22%.
`Fc1cccc(CNCc2ccccc2)c1F` gave an inhibition at 20 µM (3T3-L1 [1]) of -38.5%.
With `Cc1ccc(S(=O)(=O)N(Cc2cn(Cc3ccccc3)nn2)Cc2c(-c3ccccc3)c3ccccc3n2S(=O)(=O)c2ccc(C)cc2)cc1` the inhibition at 20 µM (3T3-L1 [1]) was 0.03%.
`Cc1ccc(S(=O)(=O)n2cc(CN(Cc3cn(Cc4cc(F)ccc4F)nn3)S(=O)(=O)c3ccccc3)c3ccccc32)cc1` was tested, and the inhibition at 20 µM (3T3-L1 [1]) was -6.5%.
Work on `Cc1ccc(S(=O)(=O)N(Cc2cn(Cc3ccccc3Cl)nn2)Cc2cn(S(=O)(=O)c3ccc(C)cc3)c3ccccc23)cc1` yielded an inhibition at 20 µM (3T3-L1 [1]) of -4.8%.
With `O=S(=O)(c1ccc(F)cc1)n1cc(CNCc2cccc(F)c2F)c2ccccc21` the IC50 (3T3-L1 [2]) was 12.4 µM and the inhibition at 20 µM (3T3-L1 [1]) was 21%.
With `O=C(N(Cc1ccc(F)cc1)Cc1cccc(F)c1F)C(F)(F)F` the inhibition at 20 µM (3T3-L1 [1]) was -39.8%.
With `Fc1cccc(CNCc2c[nH]c3ccccc23)c1F` the inhibition at 20 µM (3T3-L1 [1]) was -1.7%.
In the case of `Cc1ccc(S(=O)(=O)n2cc(CN(Cc3cn(Cc4ccccc4)nn3)S(=O)(=O)c3ccccc3)c3ccccc32)cc1`, the inhibition at 20 µM (3T3-L1 [1]) is reported as -18%.
With `Cc1ccc(S(=O)(=O)N(Cc2cn(Cc3ccccc3)nn2)Cc2c(C)c3ccccc3n2S(=O)(=O)c2ccc(C)cc2)cc1` the inhibition at 20 µM (3T3-L1 [1]) was -5.9%.
In the case of `Cc1ccc(S(=O)(=O)n2cc(CN(Cc3cn(Cc4cc(F)ccc4F)nn3)S(C)(=O)=O)c3ccccc32)cc1`, the inhibition at 20 µM (3T3-L1 [1]) is reported as 3.4%.
`Cc1ccc(S(=O)(=O)n2cc(CN(Cc3cn(Cc4ccc(F)cc4)nn3)S(C)(=O)=O)c3ccccc32)cc1` was tested, and the inhibition at 20 µM (3T3-L1 [1]) was -19.5%.
`COc1cc(OC)c(Cn2cc(CN(Cc3cn(S(=O)(=O)c4ccc(C)cc4)c4ccccc34)S(=O)(=O)c3ccc(C)cc3)nn2)c(OC)c1` showed an inhibition at 20 µM (3T3-L1 [1]) of -22%.
For `Cc1ccc(S(=O)(=O)n2c(CN(Cc3cn(Cc4ccc(F)cc4F)nn3)S(C)(=O)=O)c(C)c3ccccc32)cc1`, the inhibition at 20 µM (3T3-L1 [1]) was -20.8%.
